Results published in ChEMBL document CHEMBL3351787, “Electrophilic warhead-based design of compounds preventing NLRP3 inflammasome-dependent pyroptosis” (J Med Chem, 2014).
Activity calls are given as the source filed them.

How the values were obtained:
[1] = Antipyroptotic activity in PMA-differentiated and LPS-primed human THP1 cells assessed as decrease in ATP-induced pyroptosis measured as LDH activity at 10 uM after 1 hrs by colorimetric assay; type: functional; conditions: THP-1, 1 h
[2] = Cytotoxicity against human HK2 cells assessed as cell viability after 72 hrs by MTT assay; type: cell-based, HK-2; conditions: read-out: TC50
Method in brief: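 MTT viability assay in human renal epithelial HK-2 cells. TC50 defined as molar concentration lowering HK-2 viability by 50%.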

[3] = cysteamine reactivity assessed as second-order reaction rate constant in PBS at pH 7.4 and […] by DTNB spectrophotometric assay
[4] = Antipyroptotic activity in PMA-differentiated and LPS-primed human THP1 cells assessed as decrease in ATP-induced pyroptosis measured as LDH activity after 1 hrs pretreated with 5 mM ATP for 1 hr by colorimetric assay; type: functional, cell-based; conditions: thp-1
Method in brief: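 PMA-differentiated, LPS-primed THP-1 cells pre-treated 1 h with compound (0.001-10 μM), then ATP 5 mM for 1 h. LDH in collected supernatant read colorimetrically; output as decrease of cell death vs vehicle. EC50 taken as concentration giving 50% of maximal possible effect. Mean±SEM of at least four experiments in triplicate.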

[5] = (§1) Antipyroptotic activity in PMA-differentiated and LPS-primed human THP1 cells assessed as decrease in nigericin-induced pyroptosis measured as LDH activity after 1 hrs pretreated with 10 uM nigericin for 1.5 hrs by colorimetric assay; type: functional, cell-based; conditions: thp-1
Method in brief: (§2)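 Differentiated (PMA) and LPS-primed THP-1 cells received compound at 0.001-10 μM 1 h ahead of nigericin (10 μM, 1.5 h). Supernatant LDH activity measured by colorimetric assay, expressed as decrease of cell death vs vehicle alone; pEC50 derived from concentration-response curves. Mean±SEM, ≥4 experiments in triplicate.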

THP-1 = assay: as §1; type: functional, cell-based; method in brief: as §2
Caspase-1 (Homo sapiens) [6] = target: T1, Caspase-1 (Homo sapiens) (UniProt P29466); assay: Inhibition of caspase 1 (unknown origin) using N-acetyl-Tyr-Val-Ala-Asp-para-nitroanilide substrate assessed as rate of para-nitroanilide release at 10 uM by spectrophotometric assay
T1 sequence (whole entry): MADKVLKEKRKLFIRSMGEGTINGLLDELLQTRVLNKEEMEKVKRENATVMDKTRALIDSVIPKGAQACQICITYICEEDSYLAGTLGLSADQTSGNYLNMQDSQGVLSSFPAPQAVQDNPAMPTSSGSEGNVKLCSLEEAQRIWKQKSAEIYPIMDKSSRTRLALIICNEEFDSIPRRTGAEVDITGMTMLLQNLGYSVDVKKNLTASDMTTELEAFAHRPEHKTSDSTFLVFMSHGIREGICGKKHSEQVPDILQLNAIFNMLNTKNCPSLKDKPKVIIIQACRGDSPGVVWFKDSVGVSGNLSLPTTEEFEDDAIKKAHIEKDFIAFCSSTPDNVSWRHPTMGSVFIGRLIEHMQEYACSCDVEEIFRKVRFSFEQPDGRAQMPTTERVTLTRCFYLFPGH
Method in brief: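 Caspase-1 enzyme from THP-1 cultures (50 U) pre-incubated 15 min with compound (10 μM) in reaction buffer at 37 °C. Ac-YVAD-pNA substrate (200 μM) added; pNA release monitored continuously at 405 nm over 1 h. Reported as % inhibition vs vehicle; mean±SEM, ≥3 experiments in duplicate.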

[7] = target: NACHT, LRR and PYD domains-containing protein 3 (Homo sapiens) (UniProt Q96P20); assay: Inhibition of recombinant NLRP3-ATPase (unknown origin) assessed as hydrolysis of ATP at 10 uM
Sequence of NACHT, LRR and PYD domains-containing protein 3 (Homo sapiens) (Q96P20 whole entry, the tested form may be a part): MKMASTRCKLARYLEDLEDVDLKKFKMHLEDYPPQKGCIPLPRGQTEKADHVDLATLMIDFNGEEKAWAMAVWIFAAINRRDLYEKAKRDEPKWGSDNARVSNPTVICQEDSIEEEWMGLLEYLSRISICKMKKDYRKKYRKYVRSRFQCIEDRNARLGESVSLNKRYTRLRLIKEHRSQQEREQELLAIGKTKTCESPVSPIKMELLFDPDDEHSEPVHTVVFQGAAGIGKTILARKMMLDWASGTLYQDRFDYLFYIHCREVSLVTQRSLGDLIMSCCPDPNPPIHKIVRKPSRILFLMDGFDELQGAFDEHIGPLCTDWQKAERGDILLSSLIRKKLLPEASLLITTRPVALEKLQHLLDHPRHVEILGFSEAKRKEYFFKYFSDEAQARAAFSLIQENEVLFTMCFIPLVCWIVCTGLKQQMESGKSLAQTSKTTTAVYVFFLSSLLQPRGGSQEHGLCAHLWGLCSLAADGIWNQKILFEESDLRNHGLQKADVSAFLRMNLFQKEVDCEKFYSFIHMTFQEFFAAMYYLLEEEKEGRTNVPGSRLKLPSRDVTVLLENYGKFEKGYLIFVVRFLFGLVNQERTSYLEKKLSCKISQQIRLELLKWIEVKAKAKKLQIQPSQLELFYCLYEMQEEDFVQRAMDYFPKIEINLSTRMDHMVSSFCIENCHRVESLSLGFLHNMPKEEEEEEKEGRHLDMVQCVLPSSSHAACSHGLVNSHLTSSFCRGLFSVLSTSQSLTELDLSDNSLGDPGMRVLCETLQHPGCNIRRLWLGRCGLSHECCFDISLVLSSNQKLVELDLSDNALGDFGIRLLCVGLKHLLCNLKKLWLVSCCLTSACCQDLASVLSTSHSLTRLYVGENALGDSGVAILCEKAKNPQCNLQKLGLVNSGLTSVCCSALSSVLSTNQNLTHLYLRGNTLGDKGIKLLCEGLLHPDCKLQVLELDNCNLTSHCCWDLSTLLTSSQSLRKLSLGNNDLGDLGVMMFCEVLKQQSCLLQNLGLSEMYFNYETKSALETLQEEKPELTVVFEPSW
Method in brief: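 Recombinant NLRP3 (0.01 μg) pre-incubated 15 min with compound (10 μM); ATP 250 μM then added and incubated 1 h at 37 °C. ATP hydrolysis quantified as Pi content by colorimetric phosphate detection. Expressed as % inhibition vs vehicle; mean±SEM of ≥3 experiments in duplicate.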

[8] = Activation of Keap1-Nrf2 pathway in human THP1 cells assessed as NFE2L2 marker gene expression level at 10 uM after 2 hrs by RT-PCR analysis; type: functional, cell-based; conditions: THP-1
[9] = Activation of KIea[1/Nrf2 pathway in human THP1 cells assessed as HMOX1 marker gene expression level at 10 uM after 2 hrs by RT-PCR analysis; type: functional, cell-based; conditions: THP-1
Caspase-1 (Homo sapiens) [10] = target: T1, Caspase-1 (Homo sapiens); assay: Inhibition of caspase 1 (unknown origin) using N-acetyl-Tyr-Val-Ala-Asp-para-nitroanilide substrate assessed as rate of para-nitroanilide release after 15 to 60 mins preincubation by spectrophotometric assay
Method in brief: (§3)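 Caspase-1 from THP-1 cell cultures (50 U) pre-incubated 15-60 min with compound at 0.01-10 μM, then activity followed continuously by pNA release from Ac-YVAD-pNA (200 μM; 1 h) at 405 nm. kobs at each concentration used to obtain kinact (irreversible first-order rate) and Ki = k-1/k1.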

Caspase-1 (Homo sapiens) [11] = target: T1, Caspase-1 (Homo sapiens); assay: Inhibition of caspase 1 (unknown origin) using N-acetyl-Tyr-Val-Ala-Asp-para-nitroanilide substrate assessed as rate of para-nitroanilide release at 0.01 to 10 uM by spectrophotometric assay; conditions: TDE = time-dependent effect; method in brief: as §3
Caspase-1 (Homo sapiens) [12] = target: T1, Caspase-1 (Homo sapiens); assay: (§4) Inhibition of caspase 1 (unknown origin) using N-acetyl-Tyr-Val-Ala-Asp-para-nitroanilide substrate assessed as rate of para-nitroanilide release by spectrophotometric assay; method in brief: as §3
Caspase-1 = target: T2, Caspase-1 (Homo sapiens, UniProt P29466); assay: as §4; method in brief: as §3
T2 sequence (P29466 whole entry): T1 sequence (whole entry)

Row | Compound | inhibition at 10 µM [1] | CC50 at 72 h [2] | also measured
1 | C=C(C#N)C(O)c1ccccn1 (configuration not stated) | 52.7% | 20.5 µM | 
2 | C=C(C(=O)OCC)C(O)c1ccc(Cl)cc1 (configuration not stated) | 50.5% | 34.9 µM | 
3 | C=C(C(=O)OCC)C(O)c1ccccc1 (configuration not stated) | 45.8% | 64.5 µM | k2 [3]: 0.524 M⁻¹ s⁻¹
4 | C=C(C(=O)OCC)C(OCCC(=O)OCC)c1c(Cl)cccc1Cl (configuration not stated) | 68.8% | > 100 µM | pEC50 [4]: 6.9; pEC50 [5]: 6.9; inhibition (THP-1): Dose-dependent effect
5 | C=C(C(=O)OCC)C(O)c1ccccn1 (configuration not stated) | 54.3% | 53.4 µM | 
6 | CCOC(=O)/C(=C/I)C(O)c1ccccc1Cl (configuration not stated) | 5.1% | 6.4 µM | 
7 | C=C(C#N)C(O)c1ccccc1F (configuration not stated) | 30.5% | 12.9 µM | 
8 | CCOC(=O)/C(=C\I)C(O)c1ccccc1Cl (configuration not stated) | 17.6% | 5.9 µM | 
9 | C=C(C(=O)OCC)C(O)c1ccccc1Br (configuration not stated) | 53.7% | 55.9 µM | 
10 | C=C(C(=O)OCC)C(O)c1cccc(Cl)c1 (configuration not stated) | 44.8% | 28.9 µM | 
11 | C=C(C(=O)OCC)C(O)c1ccccc1[N+](=O)[O-] (configuration not stated) | 63.7% | 7.8 µM | pEC50 [4]: 6.5; pEC50 [5]: 6.7; inhibition (THP-1): Dose-dependent effect
12 | C=C(C(=O)OCC)C(O)C1CCCCC1 (configuration not stated) | 64.3% | > 100 µM | 
13 | C=C(C(=O)OCC)C(OCCC(=O)OCC)c1ccc(Cl)cc1Cl (configuration not stated) | 43.9% | > 100 µM | pEC50 [4]: 7.1; pEC50 [5]: 6.7; inhibition (THP-1): Dose-dependent effect
14 | C=C(C#N)C(O)c1c(Cl)cccc1Cl (configuration not stated) | 51.5% | 16.3 µM | 
15 | C=C(C#N)C(O)c1ccccc1Cl (configuration not stated) | 83% | 11.6 µM | inhibition (Caspase-1 (Homo sapiens) [6]): 36.2%; inhibition [7]: 80.5%; k2 [3]: 0.777 M⁻¹ s⁻¹
16 | C=C(C(=O)OCC)C(O)c1ccccc1F (configuration not stated) | 82.3% | 25.4 µM | pEC50 [4]: 6.8; pEC50 [5]: 6.6; inhibition (THP-1): Dose-dependent effect
17 | C=C(C#N)C(O)c1cccc2ccccc12 (configuration not stated) | 53.5% | 10.1 µM | 
18 | CCOC(=O)/C(=C\c1ccccc1)C(O)c1ccccc1Cl (configuration not stated) | 52.5% | > 100 µM | k2 [3]: 0.588 M⁻¹ s⁻¹
19 | C=C(C(=O)OCC)C(OCCC(=O)OCC)c1ccccc1Cl (configuration not stated) | 58.3% | > 100 µM | 

Row | Compound | inhibition at 10 µM [1] | CC50 at 72 h [2] | also measured
20 | C=C(C(=O)OCC)C(O)c1c(Cl)cccc1Cl (configuration not stated) | 76.6% | 45.2 µM | 
21 | C=C(C(=O)O)C(O)c1ccccc1Cl (configuration not stated) | 42% | > 100 µM | inhibition [7]: 80.2%; k2 [3]: 0.117 M⁻¹ s⁻¹
22 | C=C(C(=O)OCC)C(O)c1ccccc1Cl (configuration not stated) | 75.1% | 67 µM | pEC50 [4]: 6.9; pEC50 [5]: 6.8; inhibition (THP-1): Dose-dependent effect; inhibition [7]: 51.8%; Activity [8]: Active; Activity [9]: Active; inhibition (Caspase-1 (Homo sapiens) [10]): Dose-dependent effect; inhibition (Caspase-1 (Homo sapiens) [11]): tde; Kinact (Caspase-1 (Homo sapiens) [12]): 3.2 s⁻¹; Ki (Caspase-1): 9.6 µM; k2 [3]: 0.866 M⁻¹ s⁻¹
23 | C=C(C(=O)OCC)C(O)c1ccccc1C (configuration not stated) | 37.8% | 56.7 µM | 
24 | C=C(C#N)C(O)c1ccccc1 (configuration not stated) | 54.1% | 22.3 µM | 
25 | C/C=C(/C(=O)OCC)C(O)c1ccccc1Cl (configuration not stated) | 31.8% | 73.8 µM | pEC50 [4]: 6.9; pEC50 [5]: 6.8; inhibition (THP-1): Dose-dependent effect
26 | CCOC(=O)C(C)C(O)c1ccccc1Cl (configuration not stated) | 1.6% | 75.5 µM | 
27 | C=C(C(=O)OCC)C(O)c1cc(Cl)cc(Cl)c1 (configuration not stated) | 78.4% | 18.8 µM | 
28 | C=C(C#N)C(O)c1ccc(Cl)cc1Cl (configuration not stated) | 14.1% | 36.4 µM | 
29 | C=C(C#N)C(O)c1ccccc1Br (configuration not stated) | 81.3% | 21.8 µM | 
30 | C=C(C(=O)OCC)C(C)O (configuration not stated) | 59.6% | 22.5 µM | 
31 | C=C(C(=O)CC)C(O)c1ccccc1Cl (configuration not stated) | 12.1% | 1.9 µM | k2 [3]: 7.16 M⁻¹ s⁻¹
32 | C=C(C#N)C(O)c1ccccc1[N+](=O)[O-] (configuration not stated) | 97.9% | 3.6 µM | 
33 | C=C(C(=O)OCC)C(O)c1ccc(Cl)cc1Cl (configuration not stated) | 72.4% | 70.5 µM | 
34 | C/C=C(\C(=O)OCC)C(O)c1ccccc1Cl (configuration not stated) | 36.2% | 80.1 µM | pEC50 [4]: 7; pEC50 [5]: 6.3; inhibition (THP-1): Dose-dependent effect; inhibition (Caspase-1 (Homo sapiens) [6]): 25.4%; inhibition [7]: 23.3%; k2 [3]: 0.126 M⁻¹ s⁻¹
35 | C=C1C(=O)O[C@@H]2C3O[C@]3(C)CC/C=C(\C)CC[C@@H]12 (some centres not stated) | 100% | 20.1 µM | pEC50 [4]: 6.9; pEC50 [5]: 6.3; inhibition (THP-1): Dose-dependent effect; inhibition [7]: 25.9%; inhibition (Caspase-1 (Homo sapiens) [10]): Dose-dependent effect; inhibition (Caspase-1 (Homo sapiens) [11]): tde; Kinact (Caspase-1 (Homo sapiens) [12]): 4 s⁻¹; Ki (Caspase-1): 10.6 µM; k2 [3]: 47.9 M⁻¹ s⁻¹
36 | CCOC(=O)/C(=C/c1ccccc1)C(O)c1ccccc1Cl (configuration not stated) | 55.5% | > 100 µM | 
37 | C=C(C(=O)NCCC)C(O)c1ccccc1Cl (configuration not stated) | 31.2% | 83.5 µM | k2 [3]: 0.126 M⁻¹ s⁻¹
38 | C=C(C(=O)OCC)C(O)c1ccccc1OC (configuration not stated) | 26.8% | 45.8 µM | k2 [3]: 0.423 M⁻¹ s⁻¹
